{
  "source": "paper PMC11905928",
  "about": "(Cell reports. Physical science, 2024)",
  "key": {"[1]": {"target": "Aβ19–20 (FF) dimerization (Homo sapiens, UniProt P05067)", "assay": "biochemical", "conditions": "for IC50: Hill equation, FJ, 200 mM KCl"}, "Aβ1–42 aggregation": {"target": "Aβ1–42 aggregation (Homo sapiens, UniProt P05067)", "sequence (P05067 672-713)": "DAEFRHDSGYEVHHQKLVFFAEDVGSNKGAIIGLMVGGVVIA", "assay": "Thioflavin T", "type": "biochemical", "conditions": "for normalized fluorescent intensity with respect to positive control Aβ1–42+ThT: Aβ1–42 preincubated 24 h"}, "C20 cells": {"system": "C20 cells", "assay": "MTT cell viability, compound by itself", "type": "cell-based, human", "procedure,_shortened": "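MTT assay on human microglial C20 cells, run by dose and also by incubation time at 1 uM of test compound. At least three independent experiments, each with 10 technical replicates; error bars are SDs.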"}, "[2]": {"system": "human microglia cells (C20 cell line)", "assay": "MTT cell viability, protection against Aβ1–42 induced toxicity", "type": "cell-based", "conditions": "48 h; for viability: C20, Aβ1–42 500 nM; for viability at 0.5 µM: Homo sapiens, Microglia"}, "[3]": {"system": "neuroblastoma SH-SY5Y cells", "assay": "MTT cell viability, Aβ1–42 treated neuroblastoma cells", "type": "cell-based", "conditions": "10 μM Aβ1–42, Figure S32"}, "Solubility": {"assay": "Solubility", "type": "physicochemical"}},
  "note": "Structures can show the parent of a compound that is named as a salt. Where two headings read alike, the source gives them in different places.",
  "data": [
    {"smiles": "CN(C)[C@@H]1C(O)=C(C(N)=O)C(=O)[C@@]2(O)C(O)=C3C(=O)c4c(O)cccc4[C@@](C)(O)[C@H]3C[C@@H]12", "note": "[Tetracycline, tetracycline]", "values": [
      {"measurement": "IC50", "setting": "[1]; IC50 on the FF-dimerization", "value": 77.6, "unit": "µM"}
    ]},
    {"smiles": "O=C(O[C@@H]1Cc2c(O)cc(O)cc2O[C@@H]1c1cc(O)c(O)c(O)c1)c1cc(O)c(O)c(O)c1", "note": "[Epigallocatechin gallate (EGCG), epigallocatechin gallate]", "values": [
      {"measurement": "IC50", "setting": "[1]; read-out: IC50 on the FF-dimerization", "value": 26.3, "unit": "µM"}
    ]},
    {"smiles": "COc1cccc2c1C(=O)c1c(O)c3c(c(O)c1C2=O)C[C@@](O)(C(C)=O)C[C@@H]3O[C@H]1C[C@H](N)[C@H](O)[C@H](C)O1", "note": "[Daunorubicin hydrochloride, reference compound]", "values": [
      {"measurement": "effect on Aβ1–42 aggregation (in words)", "setting": "Aβ1–42 aggregation; after 24-h incubation, ThT 3.75 μM", "value": "inhibitory effects"},
      {"measurement": "toxicity of the compound by itself (in words)", "setting": "C20 cells; C20 cells", "value": "showed a toxicity effect by itself"},
      {"measurement": "IC50", "setting": "[1]; IC50 on the FF-dimerization", "value": 3.5, "unit": "µM"}
    ]},
    {"smiles": "C[C@H](Cc1ccc(O)c(O)c1)[C@@H](C)Cc1ccc(O)c(O)c1", "note": "[Nordihydroguaiaretic acid (NDGA), nordihydroguaiaretic acid]", "values": [
      {"measurement": "IC50", "setting": "[1]; IC50 on the FF-dimerization", "value": 107, "unit": "µM"}
    ]},
    {"smiles": "O=C(/C=C/c1ccc(O)c(O)c1)O[C@H](Cc1ccc(O)c(O)c1)C(=O)O", "note": "[Rosmarinic acid (RA), rosmarinic acid, reference compound]", "values": [
      {"measurement": "viability", "setting": "[2]; compound 1 μM", "value": "66% ± 2%"},
      {"measurement": "viability", "setting": "[2]; compound 5 μM", "value": "69% ± 2%"},
      {"measurement": "viability at 0.5 µM", "setting": "[2]", "value": 67, "unit": "%"},
      {"measurement": "IC50", "setting": "[1]; IC50 on the FF-dimerization", "value": 13.1, "unit": "µM"}
    ]},
    {"smiles": "COc1cc(/C=C/C(=O)CC(=O)/C=C/c2ccc(O)c(OC)c2)ccc1O", "note": "[curcumin]", "values": [
      {"measurement": "effect on the FF-dimerization (in words)", "setting": "[1]", "value": "strong inhibition effect"}
    ]},
    {"smiles": "Cc1c2ccncc2c(C)c2c1[nH]c1ccccc12", "note": "[Ellipticine]", "values": [
      {"measurement": "viability", "setting": "[2]; compound 0.05 μM", "value": "65% ± 3%"},
      {"measurement": "viability", "setting": "[2]; compound 0.1 μM", "value": "64% ± 4%"},
      {"measurement": "viability at 0.5 µM", "setting": "[2]", "value": 61, "unit": "%"},
      {"measurement": "normalized fluorescent intensity with respect to positive control Aβ1–42+ThT", "setting": "Aβ1–42 aggregation; 0.2 μM compound, ThT 3.75 μM", "value": 106, "unit": "%"},
      {"measurement": "normalized fluorescent intensity with respect to positive control Aβ1–42+ThT", "setting": "Aβ1–42 aggregation; 0.5 μM compound, ThT 3.75 μM", "value": 112, "unit": "%"},
      {"measurement": "effect on Aβ1–42 aggregation (in words)", "setting": "Aβ1–42 aggregation; concentration >1 μM", "value": "inhibition effect"},
      {"measurement": "effect on Aβ1–42 aggregation (in words)", "setting": "Aβ1–42 aggregation; low-concentration range ≤0.5 μM", "value": "stimulator"},
      {"measurement": "C20 cell viability at high concentrations (in words)", "setting": "C20 cells; high-concentration range such as 5 μM, Figure S31", "value": "significantly influenced"},
      {"measurement": "effect on the FF-dimerization (in words)", "setting": "[1]; single-molecule screening of NIH library", "value": "concentration-dependent promotion effect"},
      {"measurement": "effect on cells treated with Aβ1–42 (in words)", "setting": "[3]", "value": "protective effects"},
      {"measurement": "solubility", "setting": "Solubility; aqueous buffer", "value": "≤ 200", "unit": "µM"},
      {"measurement": "solubility", "setting": "Solubility; methanol-water (16:84 v/v), aqueous with cosolvent or surfactant or cyclodextrin", "value": 1200, "unit": "µM"}
    ]}
  ]
}
